Sampled rows, rich in hits. Any-hit rate of the full collection: about 3%.
Xi reactivation = activators of inactive X chromosome reactivation, primary screen, imaging, XiGFP fibroblasts, GFP high-content imaging, set 2 | actives 0.055% (n = 360,000) | XiGFP mouse fibroblasts, % GFP-positive cells imaging, 3 d; cells co-treated with 5-aza-dC sensitizer; scaled so ellipticine positive control = 100% | activation, % at 7.58 µM;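 active means mean normalized replicate activation at least 10% and every replicate at or above 10%; inconclusive means only one of the two criteria met; inactive means mean below 10% and not all replicates reach 10%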;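 further: 0% = median of on-plate neutral control wells and 100% = ellipticine 6 µM median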
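Material: SV40-immortalized XiGFP fibroblast cells, line 68-5-11 | Buffer or medium: DMEM containing 5-aza-dC | Dosing: One concentration, pinned | Times: 3 d treatment, 15 min room-temperature fixation | Controls: Ellipticine 6 µM positive control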
Wnt act = Wnt/beta-catenin pathway activators, primary screen, cell-based, plate reader, single point; Wnt/beta-catenin reporter cell assay, activator; activation, % at 9.35 µM; actives 1.2% (n = 300,000); AID 743398, 2014; in the data active means activation above about 30%, passing the limit was not always enough; inconclusive means no clear call, values can overlap the other calls;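 further: 0% = neutral control wells and 100% = positive control wells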
MITF TRPM1 HTS = activators of MITF-driven TRPM1 promoter reporter, primary screen, cell-based, SK-MEL-5, luciferase, single point | SK-MEL-5 TRPM1-promoter luciferase, 24 h; % of positive control, neutral wells = 0 | activation, % at 12.5 µM | actives 0.75% (n = 300,000);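 active means mean activation of at least 80% with every replicate also reaching 80%; inconclusive means mean reaches 80% but some replicate falls short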;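 further: 0% = neutral control wells and 100% = parthenolide positive control wells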
esBAF inh = Bmi1 luciferase reporter increase in mESCs, primary screen, esBAF inhibitor project, mouse ES cells, Bmi1 luciferase knock-in, single point | 24 h; 100% = twice the neutral-well signal | actives 2% (n = 350,000) | reporter increase, % at 12.5 µM; in the data active means activation above about 40%; inconclusive means no clear call, values can overlap the other calls;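 further: 0% = median of the plate's neutral control wells and 100% = double that signal; a rise in the Bmi1 reporter signal indicates esBAF inhibition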
Casp6 inh = human caspase-6 inhibitors, primary screen, biochemical, VEID-R110 fluorescence, single point, set 2; actives 0.53% (n = 350,000); inhibition, % at 12.5 µM; purified caspase-6, Z-VEID-R110 cleavage fluorescence; P55212; AID 686996, 2013;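 active means mean inhibition across replicates at least about 35%, with every replicate also reaching that limit, limit read from the data; inconclusive means only one of the two criteria met; inactive means neither criterion met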;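 further: 0% = median of neutral control wells and 100% = no fluorescence left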
Target sequence (P55212 24-179 limits assumed): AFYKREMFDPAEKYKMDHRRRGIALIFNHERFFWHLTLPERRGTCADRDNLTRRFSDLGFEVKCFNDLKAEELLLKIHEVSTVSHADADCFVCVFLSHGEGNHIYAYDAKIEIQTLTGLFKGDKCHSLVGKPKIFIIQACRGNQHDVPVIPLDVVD
Target sequence (P55212 194-293 limits assumed): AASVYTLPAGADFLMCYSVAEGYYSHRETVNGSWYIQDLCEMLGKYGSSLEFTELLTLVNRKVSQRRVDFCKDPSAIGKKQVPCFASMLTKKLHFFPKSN
NSD2 HMT inh = NSD2 histone methyltransferase inhibitors, primary screen, biochemical, AlphaScreen, single concentration, set 2. inhibition, % at 12.5 µM. NSD2 peptide methylation, 120 min. actives 0.54% (n = 310,000). Histone-lysine N-methyltransferase NSD2 (Homo sapiens), O96028; in the data active means inhibition above about 50%
* = called active by the depositor.

Screening CC(=O)Nc1ccc2c(c1)C(=O)N(C)C[C@H](C)[C@@H](CN(C)C(=O)NC(C)C)O2 returned Xi reactivation 0.
Cc1ccc(-c2cnc3cc(C)nn3c2)cc1 was read as Xi reactivation 1, Wnt act 6, MITF TRPM1 HTS 2, Casp6 inh -1 and NSD2 HMT inh -1.
Screening C[C@@H]1CN([C@H](C)CO)C(=O)Cc2cc(NC(=O)C3CCCCC3)ccc2O[C@H]1CN(C)C(=O)Nc1ccc2c(c1)OCO2 returned Xi reactivation 0, esBAF inh 52* and Casp6 inh 0.
`CCn1c(C)nc2cc(C(=O)N/N=C/c3ccccc3)ccc21` gave Xi reactivation 0, Wnt act -1, MITF TRPM1 HTS 45, esBAF inh 43*, Casp6 inh 2 and NSD2 HMT inh -1.
Cc1[nH][nH]c(=O)c1C(c1ccc(Br)cc1)c1c(C)[nH][nH]c1=O was read as Xi reactivation 0, Wnt act -1, esBAF inh -7, Casp6 inh 5 and NSD2 HMT inh 6.
Screening C[C@H]1CCCCO[C@@H](CN(C)C(=O)Nc2ccc(C(F)(F)F)cc2)[C@@H](C)CN([C@@H](C)CO)C(=O)c2cc(NC(=O)NC3CCCCC3)ccc2O1 returned Xi reactivation 0, esBAF inh 8 and Casp6 inh 0.
`Cc1cc(N)n(-c2nc3ccccc3s2)n1` gave Xi reactivation 0, Wnt act 24, MITF TRPM1 HTS 46, Casp6 inh -1 and NSD2 HMT inh 0.
For COc1ccc2c3c(n(C)c2c1)[C@H](CO)N(C(=O)CN(C)C)CC31CCN(Cc2cccnc2)CC1 the results were Xi reactivation 0 and Casp6 inh -5.
Screening Fc1ccc(Nc2nc3ccccc3s2)cc1 returned Xi reactivation 0, Wnt act -1, MITF TRPM1 HTS 67, esBAF inh 46*, Casp6 inh -2 and NSD2 HMT inh -1.
CCS(=O)(=O)N1Cc2ccccc2CC1C(=O)Nc1ccc(C)cc1 (stereo not drawn) was read as Wnt act 18, esBAF inh 49* and NSD2 HMT inh 0.
`COC(=O)c1c(NC(=O)CN2CCOCC2)sc2c1CCC(C)C2` (stereo not drawn) gave MITF TRPM1 HTS inconclusive, esBAF inh 62* and NSD2 HMT inh 0.
For CC(=O)c1ccc(OCc2cc(C(=O)NCCn3nc(C)cc3C)no2)cc1 the results were Xi reactivation 0, Wnt act -1, MITF TRPM1 HTS 39, esBAF inh 44*, Casp6 inh -2 and NSD2 HMT inh -1.
For COc1ccc(CN(C)C(C)C(=O)Nc2ccc(S(=O)(=O)N3CCCCC3)cc2)cc1F (stereo not drawn) the results were Xi reactivation 0, Wnt act 34*, MITF TRPM1 HTS -3, esBAF inh 24, Casp6 inh 2 and NSD2 HMT inh 0.
CCCN(C)C[C@H]1Oc2cc(C#CC(C)(C)O)ccc2S(=O)(=O)N([C@H](C)CO)C[C@H]1C was read as Xi reactivation -1, esBAF inh -4 and Casp6 inh -4.
For CCCOc1ccc(-c2nc(N3CCN(C)CC3)c3ccccc3n2)cc1 the results were Xi reactivation 0, Wnt act 46*, MITF TRPM1 HTS 125*, esBAF inh 22, Casp6 inh -5 and NSD2 HMT inh 16.
For CC(C)(C)c1ccc(C(=O)c2cn[nH]c2-c2ccccc2O)cc1 the results were Xi reactivation 0, Wnt act 19, MITF TRPM1 HTS 45, esBAF inh 63*, Casp6 inh 2 and NSD2 HMT inh 5.
O=C(CSC1CCc2ccccc21)NNC(=O)Nc1ccc(Cl)cc1 (stereo not drawn) was read as Xi reactivation 0, Wnt act 38*, Casp6 inh -1 and NSD2 HMT inh 0.
`O=C(NC1CC(=O)c2sccc21)c1ccc(Cl)cc1Cl` (stereo not drawn) gave Xi reactivation 1, Wnt act 7, MITF TRPM1 HTS 57, esBAF inh 43*, Casp6 inh 1 and NSD2 HMT inh -4.
For CCC(=O)c1ccc(OCc2ccc(C(=O)OC)o2)c(OC)c1 the results were MITF TRPM1 HTS 8, esBAF inh 16 and NSD2 HMT inh -1.
O=Cc1c(NCc2ccco2)nc2ccccn2c1=O was read as Xi reactivation 0, Wnt act 5, MITF TRPM1 HTS 6, Casp6 inh 3 and NSD2 HMT inh 8.

Bioassay records as filed in PubChem.
